Converted amounts (≈) assume the structure as drawn.
Assays:
B2 bradykinin receptor [1] = biological target: T1, B2 bradykinin receptor (Homo sapiens, UniProt P30411); assay: Displacement of [3H]BK (1 nM) from human Bradykinin receptor B2 expressed in Cos-7 cells; type: cell-based
T1 sequence (P30411 whole entry): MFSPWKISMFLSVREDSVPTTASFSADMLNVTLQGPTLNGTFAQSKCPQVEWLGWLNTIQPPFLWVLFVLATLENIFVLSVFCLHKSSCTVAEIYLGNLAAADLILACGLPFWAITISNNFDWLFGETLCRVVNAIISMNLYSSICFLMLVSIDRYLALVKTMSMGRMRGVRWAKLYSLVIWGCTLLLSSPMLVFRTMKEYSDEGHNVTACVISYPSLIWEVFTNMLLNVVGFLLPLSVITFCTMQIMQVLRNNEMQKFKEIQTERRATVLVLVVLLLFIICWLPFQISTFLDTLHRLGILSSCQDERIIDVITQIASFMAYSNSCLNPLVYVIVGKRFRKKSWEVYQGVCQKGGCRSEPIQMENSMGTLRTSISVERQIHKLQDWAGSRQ
Outline: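 [3H]BK was 1 nM and nonspecific binding was set with 10 µM BK. Incubation was 60 min at 4 °C, then GF/B filtration, a cold 50 mM Tris pH 7.4 wash and counting. Ki was derived from IC50 (Cheng–Prusoff). Data are mean ± SEM of ≥3 triplicate experiments.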

B2 bradykinin receptor [2] = biological target: T2, B2 bradykinin receptor (Rattus norvegicus, UniProt P25023); assay: Inhibition of specific binding of [3H]-BK (1 nM) to rat Bradykinin receptor B2 by 50% in NG108-15 cell membranes; design: species or system Membrane
T2 sequence (P25023 whole entry): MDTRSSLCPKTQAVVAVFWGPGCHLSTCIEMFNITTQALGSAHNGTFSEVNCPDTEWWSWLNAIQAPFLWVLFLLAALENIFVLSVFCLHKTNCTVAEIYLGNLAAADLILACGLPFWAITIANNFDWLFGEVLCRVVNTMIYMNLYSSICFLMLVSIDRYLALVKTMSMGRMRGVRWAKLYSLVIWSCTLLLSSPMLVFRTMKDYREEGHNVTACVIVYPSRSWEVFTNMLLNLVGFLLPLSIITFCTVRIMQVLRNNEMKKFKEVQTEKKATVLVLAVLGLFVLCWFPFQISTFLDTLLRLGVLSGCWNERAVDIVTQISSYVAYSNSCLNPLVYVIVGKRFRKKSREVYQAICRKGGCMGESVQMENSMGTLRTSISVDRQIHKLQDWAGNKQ
Outline: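 NG108-15 cell membranes (rodent B2) were diluted to about 0.3 mg/mL protein in 25 mM potassium phosphate pH 6.5 with 1 mM EGTA, 0.1 mM bacitracin, chymostatin and BSA. [3H]BK was 1 nM and nonspecific binding was set with 10 µM BK. Incubation was 60 min at 4 °C, followed by PEI-soaked GF/B filtration, a cold phosphate pH 6.5 wash and scintillation counting. Ki was derived from IC50 (Cheng–Prusoff). Data are mean ± SEM of ≥3 experiments in triplicate.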

[3] = Solubility at pH 7.4; type: physicochemical; conditions: buffer
B2 bradykinin receptor [4] = biological target: T2, B2 bradykinin receptor; assay: Inhibition of Bradykinin receptor B2-mediated contractions of rat uterus smooth muscle; type: functional, tissue-based
B2 bradykinin receptor [5] = biological target: T2, B2 bradykinin receptor; assay: Inhibition of increase in [Ca2+] efflux from NG108-15 cells caused by activation of rat Bradykinin receptor B2; type: functional, cell-based
B2 bradykinin receptor [6] = biological target: T1, B2 bradykinin receptor; assay: Antagonism of the [Ca2+] efflux actions of the human Bradykinin receptor B2 (SK-N-SH neuroblastoma); type: functional
B2 bradykinin receptor [7] = biological target: T1, B2 bradykinin receptor; assay: Antagonism of the [Ca2+] efflux actions of the human Bradykinin receptor B2 (WI38 fibroblasts); type: functional
Rattus norvegicus [8] = organism: Rattus norvegicus; assay: Reversal of turpentine-induced mechanical […] in rats; type: functional
Outline: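 Rats received an intraplantar injection of 50 µL turpentine/paraffin (1:1) into the left hind paw. Three days later, compound or vehicle was given orally or iv, and the paw withdrawal threshold (mean of two readings) was taken 1 h later. ED50 was the dose giving 50% of maximum reversal. Efficacy was the maximum reversal as % of the pre-turpentine threshold.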

Rattus norvegicus [9] = organism: Rattus norvegicus; assay: Reversal of FCAT-induced mechanical […] in rats; type: functional
Outline: (§1)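 Female Sprague-Dawley rats (100-120 g) under light enflurane received 100 µL FCA into one knee. Three to six days later, each hind paw was placed on a pressure transducer with the uninjected leg bearing 100 g, and the load tolerated by the injected leg was read half-hourly. Compounds were given after three control readings. The response was expressed as % maximal reversal (100% = equal load on both legs).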

Rattus norvegicus [10] = organism: Rattus norvegicus; assay: Oral efficacy against FCAT-induced mechanical […] in rats; type: functional; outline: as §1
Rattus norvegicus [11] = organism: Rattus norvegicus; assay: Duration of action (excess) in FCAT-induced mechanical […] in rats; type: functional
B2 bradykinin receptor [12] = biological target: T1, B2 bradykinin receptor; assay: Antagonism of the [Ca2+] efflux actions of human Bradykinin receptor B2 (SK-N-SH neuroblastoma); type: functional
B2 bradykinin receptor [13] = biological target: T1, B2 bradykinin receptor; assay: Antagonism of the [Ca2+] efflux actions of human Bradykinin receptor B2 (WI38 fibroblasts); type: functional

In the case of `CN(C)CCN(C)CCNC(=O)[C@H]1CCCN1S(=O)(=O)c1ccc(NNC(=S)NC(c2ccccc2)c2ccccc2)c([N+](=O)[O-])c1`, the Ki (B2 bradykinin receptor [1]) is reported as 1430 nM.

`CN(C)CCN(C)CCNC(=O)c1cccn1S(=O)(=O)c1ccc(N/N=C(\S)NC2c3ccccc3CCc3ccccc32)c([N+](=O)[O-])c1` gave a Ki (B2 bradykinin receptor [2]) of 64.5 nM and a Ki (B2 bradykinin receptor [1]) of 1.47 nM.

Work on `CN(C)CCCN(C)CCNC(=O)[C@@H]1CCCN1S(=O)(=O)c1ccc(N/N=C(\S)NC2c3ccccc3-c3ccccc32)c([N+](=O)[O-])c1` yielded a Ki (B2 bradykinin receptor [1]) of 645 nM.

`CN(C)CCCN(C)CCNC(=O)c1cccn1S(=O)(=O)c1ccc(NNC(=O)NC2c3ccccc3CCc3ccccc32)c([N+](=O)[O-])c1` gave a solubility [3] of 400 µg/mL (≈ 569 µM), an IC50 (B2 bradykinin receptor [4]) of 1.9 nM and an IC50 (B2 bradykinin receptor [5]) of 141 nM. The Ki (B2 bradykinin receptor [2]) was 176 nM, the IC50 (B2 bradykinin receptor [6]) was 12 nM and the IC50 (B2 bradykinin receptor [7]) was 55 nM. The ED50 (Rattus norvegicus [8]) was 0.32 µmol/kg, the ED50 (Rattus norvegicus [9]) was 0.027 µmol/kg and the Ki (B2 bradykinin receptor [1]) was 2.79 nM.

Molecule `CN(C)CCN(C)CCNC(=O)[C@@H]1CCCN1S(=O)(=O)c1ccc(NNC(=S)NC(c2ccccc2)c2ccccc2)c([N+](=O)[O-])c1` has an ED50 (Rattus norvegicus [10]) of 0.84 µmol/kg, a Time (Rattus norvegicus [11]) of 4 h and a Ki (B2 bradykinin receptor [1]) of 772 nM.

For `CN(C)CCCN(C)CCNC(=O)[C@@H]1CCCN1S(=O)(=O)c1ccc(N/N=C(\S)NC(c2ccccc2)c2ccccc2)c([N+](=O)[O-])c1`, the Ki (B2 bradykinin receptor [2]) was 0.023 nM and the Ki (B2 bradykinin receptor [1]) was 119 nM.

With `CN(C)CCCN(C)CCNC(=O)[C@@H]1CCCN1S(=O)(=O)c1ccc(NNC(=O)NC2c3ccccc3CCc3ccccc32)c([N+](=O)[O-])c1` the IC50 (B2 bradykinin receptor [4]) was 2.4 nM, the IC50 (B2 bradykinin receptor [5]) was 105 nM and the Ki (B2 bradykinin receptor [2]) was 10.7 nM. For the same molecule, the IC50 (B2 bradykinin receptor [12]) was 91 nM, the IC50 (B2 bradykinin receptor [13]) was 17 nM and the ED50 (Rattus norvegicus [8]) was 0.11 µmol/kg. For the same molecule, the ED50 (Rattus norvegicus [9]) was 0.043 µmol/kg and the Ki (B2 bradykinin receptor [1]) was 0.79 nM.

For `CN(C)CCCN(C)CCNC(=O)c1cccn1S(=O)(=O)c1ccc(NNC(=O)NC2c3ccccc3CCc3ccccc32)c(Cl)c1`, the Ki (B2 bradykinin receptor [1]) was 253 nM.

Molecule `CN(C)CCCN(C)CCCNC(=O)[C@@H]1CCCN1S(=O)(=O)c1ccc(N/N=C(\S)NC(c2ccccc2)c2ccccc2)c([N+](=O)[O-])c1` has a Ki (B2 bradykinin receptor [2]) of 0.31 nM and a Ki (B2 bradykinin receptor [1]) of 95 nM.

`CN(C)CCN(C)CCNC(=O)[C@@H]1CCCN1S(=O)(=O)c1ccc(NNC(=S)NC2c3ccccc3CCc3ccccc32)c([N+](=O)[O-])c1` gave a Ki (B2 bradykinin receptor [2]) of 14.5 nM and a Ki (B2 bradykinin receptor [1]) of 4.67 nM.

`CN(C)CCN(C)CCNC(=O)[C@@H]1CCCN1S(=O)(=O)c1ccc(N/N=C(\S)NC(c2ccccc2Cl)c2ccccc2Cl)c([N+](=O)[O-])c1` gave a Ki (B2 bradykinin receptor [2]) of 5.46 nM and a Ki (B2 bradykinin receptor [1]) of 34.1 nM.

In the case of `CN(C)CCN(C)CCNC(=O)c1cccn1S(=O)(=O)c1ccc(NNC(=S)NC(c2ccccc2)c2ccccc2)c([N+](=O)[O-])c1`, the Ki (B2 bradykinin receptor [1]) is reported as 237 nM.

`CN(C)CCN(C)CCNC(=O)[C@@H]1CCCN1S(=O)(=O)c1ccc(NNC(=O)NC(c2ccccc2)c2ccccc2)c(Cl)c1` showed a Ki (B2 bradykinin receptor [2]) of 7.3 nM.
